According to ChEMBL document CHEMBL1781950, “Synthesis of 4-(aminoalkyl) substituted 1,3-dioxanes as potent NMDA and σ receptor antagonists” (Eur J Med Chem, 2011):
Calls of active or inactive are those of the source. No cut-off for these calls is given here.

Legend:
[1] = target: Sigma non-opioid intracellular receptor 1 (Cavia porcellus, UniProt Q60492); assay: Displacement of [3H]-(+)-pentazocine from sigma 1 receptor PCP binding site in guinea pig brain by liquid scintillation counting
[2] = Displacement of [3H]-ditolylguanidine from sigma 2 receptor PCP binding site in rat liver membrane; assay type: cell membranes
Method in brief: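 Non-specific binding with 10 µM unlabelled ditolylguanidine. Triplicates; IC50 from at least 6 concentrations by nonlinear regression; Ki mean ± SEM of three experiments.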

[3] = Displacement of [3H]-(+)-MK801 from NMDA receptor PCP binding site in pig cortex membrane after 90 mins by liquid scintillation counting; assay type: cell membranes, Sus scrofa
Method in brief: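 Pig brain cortex membranes (about 100 µg protein) incubated with 2 nM [3H]-(+)-MK-801 and at least 6 test concentrations in 5 mM Tris–acetate, 1 mM EDTA, pH 7.5, 90 min at 25 °C. Filtered on PEI-soaked GF/C filters. Non-specific binding with 10 µM (+)-MK-801. IC50 by nonlinear regression, triplicates; Ki mean ± SEM of three experiments.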

[4] = Displacement of [3H]-(+)-MK801 from NMDA receptor PCP binding site
Method in brief: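 Pig brain cortex membranes (about 100 µg protein) incubated with test compound (at least 6 concentrations), 2 nM [3H]-(+)-MK-801 in 5 mM Tris–acetate, 1 mM EDTA, pH 7.5, 90 min at 25 °C. Filtered through polyethylenimine-soaked GF/C filters, counted by scintillation. Nonspecific binding with 10 µM (+)-MK-801. IC50 from nonlinear regression, converted to Ki. Triplicates, three independent experiments.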

[5] = test system: Mus musculus; assay: Analgesic activity against capsaicin-induced nocifensive behavior in mouse assessed as paw withdrawal latency to von Frey filament-induced pain at 0.5 mg/kg administered 30 mins before and measured 15 mins after capsaicin challenge; assay type: functional
Method in brief: (§1)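 Capsaicin injected into mid-plantar surface of right hind paw of mice; test ligand given 30 min before capsaicin. Mechanical withdrawal latency to a 1 g von Frey filament read 15 min after capsaicin; effect expressed as % analgesia.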

[6] = test system: Mus musculus; assay: Analgesic activity against capsaicin-induced nocifensive behavior in mouse assessed as paw withdrawal latency to von Frey filament-induced pain at 0.125 mg/kg administered 30 mins before and measured 15 mins after capsaicin challenge; assay type: functional; method in brief: as §1
[7] = Selectivity ratio of Ki for rat sigma 2 receptor to Ki for guinea pig sigma 1 receptor
[8] = test system: Mus musculus; assay: Analgesic activity against capsaicin-induced nocifensive behavior in mouse assessed as paw withdrawal latency to von Frey filament-induced pain at 0.25 mg/kg administered 30 mins before and measured 15 mins after capsaicin challenge; assay type: functional; method in brief: as §1
[9] = test system: Mus musculus; assay: Analgesic activity against capsaicin-induced nocifensive behavior in mouse assessed as paw withdrawal latency to von Frey filament-induced pain at 32 mg/kg administered 30 mins before and measured 15 mins after capsaicin challenge; assay type: functional, organism-based; set-up: dose 32 mg/kg; method in brief: as §1
[10] = test system: Mus musculus; assay: Analgesic activity against capsaicin-induced nocifensive behavior in mouse assessed as paw withdrawal latency to von Frey filament-induced pain at 1 mg/kg administered 30 mins before and measured 15 mins after capsaicin challenge; assay type: functional; method in brief: as §1

Sigma non-opioid intracellular receptor 1, sequence (Q60492 whole entry): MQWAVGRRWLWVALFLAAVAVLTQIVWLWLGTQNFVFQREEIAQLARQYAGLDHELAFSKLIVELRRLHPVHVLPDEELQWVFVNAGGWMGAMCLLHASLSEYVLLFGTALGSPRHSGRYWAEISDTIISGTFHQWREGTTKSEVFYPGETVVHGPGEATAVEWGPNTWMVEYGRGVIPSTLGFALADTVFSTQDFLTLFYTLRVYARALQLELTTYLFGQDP

SMILES	Ki [1]	Ki [2]	Ki [3]	further results
c1ccc(CNCCC[C@@H]2CCO[C@H](c3ccccc3)O2)cc1 (relative stereo)	164 nM	3.89 µM	> 10 µM	
NCC[C@@H]1CCOC2(O1)C1CC3CC(C1)CC2C3 (some centres undefined)	1250 nM	> 10 µM	> 10 µM	
CC[C@]1(c2ccccc2)OC[C@H]([C@@H]2CCCCN2)O1 [ETOXADROL]			0.022 µM	Ki [4]: 20 nM
c1ccc(CNCC[C@@H]2CCOC(c3ccccc3)(c3ccccc3)O2)cc1	320 nM	2.75 µM	> 10 µM	
NCCC[C@@H]1CCO[C@H](c2ccccc2)O1 (relative stereo)	167 nM	0.581 µM	> 10 µM	
NCC[C@@H]1CCOC(c2ccccc2)(c2ccccc2)O1	> 10000 nM	> 10 µM	2.35 µM	
CC[C@@]1(c2ccccc2)OCC[C@@H](CCNC)O1 (relative stereo)	856 nM	> 10 µM	0.154 µM	
NC[C@@H]1CCOC(c2ccccc2)(c2ccccc2)O1			0.717 µM	
Cc1ccccc1NC(=N)Nc1ccccc1C [DITOLYLGUANIDINE]		0.064 µM		
NCC[C@@H]1CCO[C@H](c2ccccc2)O1 (racemic)	165 nM	> 10 µM	> 10 µM	
CC[C@@]1(c2ccccc2)OCC[C@@H](CCN)O1 (relative stereo)	955 nM	> 10 µM	0.024 µM	
CN(C)CC[C@@H]1CCOC(c2ccccc2)(c2ccccc2)O1	660 nM	> 10 µM	> 10 µM	
CC[C@]1(c2ccccc2)OCC[C@@H](CN)O1			0.257 µM	
CNCC[C@@H]1CCO[C@H](c2ccccc2)O1 (racemic)	449 nM	> 10 µM	> 10 µM	
c1ccc(C2(c3ccccc3)OC[C@H]([C@@H]3CCCCN3)O2)cc1 [DEXOXADROL]				Ki [4]: 23 nM
c1ccc(CNCC[C@@H]2CCO[C@H](c3ccccc3)O2)cc1 (racemic)	19 nM	0.092 µM	> 10 µM	Activity [5]: 100%; Activity [6]: 10%; Ratio Ki [7]: 5; Activity [8]: 70%; Activity [9]: Active; Activity [10]: 100%
CC[C@]1(c2ccccc2)OC[C@H](CCN)O1			0.069 µM	
CC[C@@]1(c2ccccc2)OCC[C@@H](CCN(C)C)O1 (relative stereo)	511 nM	> 10 µM	0.713 µM	
CN(C)CC[C@@H]1CCO[C@H](c2ccccc2)O1 (racemic)	1650 nM	1.83 µM	> 10 µM	
CNCCC[C@@H]1CCO[C@H](c2ccccc2)O1 (relative stereo)	327 nM	6.32 µM	> 10 µM	
NCC[C@H]1COC(c2ccccc2)(c2ccccc2)O1			3.26 µM	
CC[C@@]1(c2ccccc2)OCC[C@@H](CCCN)O1 (relative stereo)	6450 nM	0.542 µM	7.67 µM	
NCCC[C@@H]1CCOC(c2ccccc2)(c2ccccc2)O1	175 nM	> 10 µM	> 10 µM	
CC[C@@]1(c2ccccc2)OCC[C@@H](CCNCc2ccccc2)O1 (relative stereo)	27 nM	0.903 µM	> 10 µM	Ratio Ki [7]: 33; Activity [9]: inactive
c1ccc(C2(N3CCCCC3)CCCCC2)cc1 [PHENCYCLIDINE]			0.028 µM	
CNCC[C@@H]1CCOC(c2ccccc2)(c2ccccc2)O1	> 10000 nM	> 10 µM	6.87 µM	
CN(C)CCC[C@@H]1CCO[C@H](c2ccccc2)O1 (relative stereo)	1220 nM	> 10 µM	> 10 µM	
